Assay [1] has as its target Kappa-type opioid receptor (Cavia porcellus) (UniProt P41144). Nature of the assay: Ratio of IC50 of ethylketazocine (agonist) after 10 min of incubation along with compound (antagonist) and IC50 of agonist in absence of compound for kappa opioid receptor at 1 uM in GPI assay (Exp 1). The assay is classed as functional. A digest of the protocol: (§1)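 Reversible antagonism was measured in electrically stimulated isolated tissue (MVD or GPI) with the antagonist present. Agonists were morphine (μ), ethylketazocine (κ) and DADLE (δ). The value is the agonist IC50 with antagonist divided by the IC50 without it, i.e. the fold rightward shift of the agonist dose-response curve. Mean ± SEM, n = 3 unless otherwise noted.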

For assay [2], the target named is Mu-type opioid receptor (Cavia porcellus) (UniProt P97266). Nature of the assay: Ratio of IC50 of […] (agonist) after 10 min of incubation along with compound (antagonist) and IC50 of agonist in absence of compound for mu opioid receptor at 1 uM in GPI assay (Exp 2). The format is functional. The method, boiled down: as §1
The species named for assay [3] is Cavia porcellus. Nature of the assay: Reversible opioid antagonist activity in the electrically stimulated guinea pig ileum(GPI). Antagonist activity was evaluated with morphine at 0.02 uM concentration (Exp 2). The assay is classed as functional.
For assay [4], the species on record is Cavia porcellus. Nature of the assay: (§2) Reversible opioid agonist activity in the electrically stimulated guinea pig ileum(GPI) at 1 uM concentration (Exp 2). The assay is classed as functional.
Assay [5] is filed under the species Cavia porcellus. Nature of the assay: (§3) Reversible opioid agonist activity in the electrically stimulated guinea pig ileum(GPI) at 1 uM concentration (Exp 1). The assay is classed as functional.
In assay [6] the target is Delta-type opioid receptor (Mus musculus) (UniProt P32300). Nature of the assay: Ratio of IC50 of DADLE (agonist) after 10 min of incubation along with compound (antagonist) and IC50 of agonist in the absence of compound for delta opioid receptor at 1 uM in MVD assay. The format is functional. A digest of the protocol:
as §1

Assay [7] is filed under the species Mus musculus. Nature of the assay: (§4) Reversible opioid agonist activity in the electrically stimulated mouse vas deferens(MVD) at 1 uM concentration. The format is functional.
The target in assay [8] is Mu-type opioid receptor (Homo sapiens) (UniProt P35372). Nature of the assay: Ratio of IC50 of […] (agonist) after 10 min of incubation along with compound (antagonist) and IC50 of agonist in absence of compound for mu opioid receptor at 1 uM in MVD assay. The format is functional. The following applies: Mus musculus. A digest of the protocol: as §1
The target of assay [9] is Kappa-type opioid receptor (Cavia porcellus) (UniProt P41144). Nature of the assay: Ratio of IC50 of ethylketazocine (agonist) after 10 min of incubation along with compound (antagonist) and IC50 of agonist in absence of compound for kappa opioid receptor at 1 uM in GPI assay. The assay is classed as functional. A digest of the protocol: as §1
Assay [10] concerns the target Mu-type opioid receptor (Cavia porcellus) (UniProt P97266). Nature of the assay: Ratio of IC50 of […] (agonist) after 10 min of incubation along with compound (antagonist) and IC50 of agonist in absence of compound for mu opioid receptor at 1 uM in GPI assay. The assay is classed as functional. A digest of the protocol: as §1
Assay [11] is filed under the species Mus musculus. Nature of the assay: Ratio of IC50 of DADLE (agonist) expossed to the compound for 10 min and then washed 30 times to Ratio of IC50 of morphine (agonist) prior to exposure to compound. The format is functional. The method, boiled down: (§5)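 Irreversible antagonism was measured in isolated tissue. The tissue was exposed to the compound for 10 min (30 min in some cases), then washed 30 times with fresh buffer to remove non-covalently bound ligand. Agonist IC50 was then redetermined. The ratio is this post-wash IC50 over the agonist IC50 in the same tissue before exposure. Mean ± SEM, n = 3 unless otherwise noted.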

Assay [12] is filed under the species Mus musculus. Nature of the assay: Ratio of IC50 of morphine (agonist) expossed to the compound for 10 min and then washed 30 times to Ratio of IC50 of morphine (agonist) prior to exposure to compound. The assay is classed as functional. The method, boiled down: as §5
Assay [13] concerns the target Kappa-type opioid receptor (Cavia porcellus) (UniProt P41144). Nature of the assay: Ratio of IC50 of ethylketazocine (agonist) after 10 min of incubation along with compound (antagonist) and IC50 of agonist in absence of compound for Opioid receptor kappa 1 at 1 uM in GPI assay. The format is functional. The method, boiled down:
as §1

In assay [14] the target is T1, Opioid receptors; mu/kappa/delta (Homo sapiens) (UniProt P41145+P41143+P35372). Described as §3. The format is functional, tissue-based. Particulars: Cavia porcellus, target entry is the homologue from another species.
Assay [15] has as its target T2, Opioid receptor (Mus musculus) (UniProt P42866+P32300+P33534). Nature of the assay: Reversible opioid agonist activity in the electrically stimulated mouse vas deferens(MVD) at 10 uM of concentration. The assay is classed as functional.
The target of assay [16] is Delta-type opioid receptor (Mus musculus) (UniProt P32300). Nature of the assay: Ratio of IC50 of DADLE (agonist) after 10 min of incubation along with compound (antagonist) and IC50 of agonist in the absence of compound for Opioid receptor delta 1 at 1 uM in MVD assay. The format is functional. The method, boiled down:
as §1

Assay [17] shares this target. Nature of the assay: Ratio of IC50 of DADLE (agonist) after 10 min of incubation along with compound (antagonist) and IC50 of agonist in the absence of compound for Opioid receptor delta 1 at 10 uM in MVD assay. The format is functional. The method, boiled down:
as §1

The target of assay [18] is Mu-type opioid receptor (Cavia porcellus) (UniProt P97266). Nature of the assay: Ratio of IC50 of […] (agonist) after 10 min of incubation along with compound (antagonist) and IC50 of agonist in absence of compound for Opioid receptor mu 1 at 1 uM in GPI assay. The format is functional. A digest of the protocol: as §1
Assay [19] deals with Mu-type opioid receptor (Mus musculus) (UniProt P42866). Nature of the assay: Ratio of IC50 of […] (agonist) after 10 min of incubation along with compound (antagonist) and IC50 of agonist in absence of compound for Opioid receptor mu 1 at 1 uM in MVD assay. The assay is classed as functional. A digest of the protocol:
as §1

The target in assay [20] is T2, Opioid receptor (Mus musculus). The description is as §4. The format is functional.
Assay [21] concerns the target T1, Opioid receptors; mu/kappa/delta (Homo sapiens). The assay is described as §2. The assay is classed as functional, tissue-based. The following applies: Cavia porcellus, target entry is the homologue from another species.
Assay [22] is filed under the species Cavia porcellus. Nature of the assay: Reversible opioid agonist activity in the electrically stimulated guinea pig ileum(GPI) at 1 uM concentration (Experiment 1).
Assay [23] is filed under the species Cavia porcellus. Nature of the assay: Reversible opioid agonist activity in the electrically stimulated guinea pig ileum(GPI) at 1 uM concentration (Experiment 2).
In assay [24] the target is Mu-type opioid receptor (Cavia porcellus) (UniProt P97266). The following applies: 1 uM.

pIC50: −log10 of the molar value. “And” between values parts separate entries of the source, which are not always exact repeats. Equal values may be shown once. Square brackets hold non-standard residues; d marks the D form. Peptide text beside a SMILES is read from it. * marks the point of attachment. Tyr(Nα,Nα-Bn2) = O=C([C@H](Cc1ccc(O)cc1)N(Cc1ccccc1)Cc1ccccc1)*; Phe(4-N(CH2CH2Cl)2) = N[C@@H](Cc1ccc(N(CCCl)CCCl)cc1)C(=O)O; Tyr(Nα,Nα-allyl2) = C=CCN(CC=C)[C@@H](Cc1ccc(O)cc1)C(=O)*; Aib = CC(C)(N)C(=O)O

Chain of Kappa-type opioid receptor (Cavia porcellus) (P41144 whole entry): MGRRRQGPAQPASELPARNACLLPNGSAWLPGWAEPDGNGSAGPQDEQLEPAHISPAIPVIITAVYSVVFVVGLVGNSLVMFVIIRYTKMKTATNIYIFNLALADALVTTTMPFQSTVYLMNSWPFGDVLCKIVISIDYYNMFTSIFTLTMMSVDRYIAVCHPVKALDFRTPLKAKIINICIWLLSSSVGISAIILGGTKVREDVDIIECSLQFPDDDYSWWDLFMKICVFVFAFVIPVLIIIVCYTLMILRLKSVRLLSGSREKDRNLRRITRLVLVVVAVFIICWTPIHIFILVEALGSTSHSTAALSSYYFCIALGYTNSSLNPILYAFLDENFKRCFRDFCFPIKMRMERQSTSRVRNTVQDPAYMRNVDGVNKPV
Chain of Delta-type opioid receptor (Mus musculus) (P32300 whole entry): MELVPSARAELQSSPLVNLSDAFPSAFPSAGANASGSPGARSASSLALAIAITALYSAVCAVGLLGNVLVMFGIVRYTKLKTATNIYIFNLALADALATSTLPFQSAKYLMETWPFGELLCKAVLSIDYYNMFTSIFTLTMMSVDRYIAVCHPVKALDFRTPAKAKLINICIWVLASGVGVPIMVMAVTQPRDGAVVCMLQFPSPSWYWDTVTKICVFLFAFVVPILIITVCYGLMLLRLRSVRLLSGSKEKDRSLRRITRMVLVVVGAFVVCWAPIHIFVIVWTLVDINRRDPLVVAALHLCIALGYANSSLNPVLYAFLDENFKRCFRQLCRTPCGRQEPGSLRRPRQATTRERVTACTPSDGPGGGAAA
Chain of Mu-type opioid receptor (Homo sapiens) (P35372 whole entry): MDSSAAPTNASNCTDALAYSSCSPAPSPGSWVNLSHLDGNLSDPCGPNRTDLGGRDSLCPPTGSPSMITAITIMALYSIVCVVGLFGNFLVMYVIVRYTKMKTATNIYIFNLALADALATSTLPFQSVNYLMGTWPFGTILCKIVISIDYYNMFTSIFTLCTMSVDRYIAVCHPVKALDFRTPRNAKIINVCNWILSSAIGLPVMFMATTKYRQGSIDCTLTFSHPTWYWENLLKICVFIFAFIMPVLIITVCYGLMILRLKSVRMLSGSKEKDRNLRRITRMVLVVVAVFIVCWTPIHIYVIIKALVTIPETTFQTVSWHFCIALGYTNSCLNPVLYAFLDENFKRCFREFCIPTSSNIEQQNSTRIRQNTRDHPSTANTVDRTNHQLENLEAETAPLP
Chain of Mu-type opioid receptor (Cavia porcellus) (P97266 whole entry): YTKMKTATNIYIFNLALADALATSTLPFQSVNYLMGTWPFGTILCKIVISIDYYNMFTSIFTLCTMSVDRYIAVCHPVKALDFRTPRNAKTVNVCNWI
T2 sequence (P32300 whole entry, looked up): as the sequence (P32300 whole entry) above
T2 sequence (P33534 whole entry, looked up): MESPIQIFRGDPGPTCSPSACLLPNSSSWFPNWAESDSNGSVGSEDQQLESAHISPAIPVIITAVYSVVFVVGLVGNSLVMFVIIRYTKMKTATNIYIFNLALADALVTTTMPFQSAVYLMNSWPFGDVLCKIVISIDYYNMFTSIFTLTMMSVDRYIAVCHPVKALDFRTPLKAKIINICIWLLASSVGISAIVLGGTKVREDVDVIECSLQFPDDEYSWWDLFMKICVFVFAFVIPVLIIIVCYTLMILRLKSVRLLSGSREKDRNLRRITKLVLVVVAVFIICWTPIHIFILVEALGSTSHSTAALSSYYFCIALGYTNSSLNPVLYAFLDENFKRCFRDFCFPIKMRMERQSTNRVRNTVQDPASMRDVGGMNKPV
T2 sequence (P42866 whole entry, looked up): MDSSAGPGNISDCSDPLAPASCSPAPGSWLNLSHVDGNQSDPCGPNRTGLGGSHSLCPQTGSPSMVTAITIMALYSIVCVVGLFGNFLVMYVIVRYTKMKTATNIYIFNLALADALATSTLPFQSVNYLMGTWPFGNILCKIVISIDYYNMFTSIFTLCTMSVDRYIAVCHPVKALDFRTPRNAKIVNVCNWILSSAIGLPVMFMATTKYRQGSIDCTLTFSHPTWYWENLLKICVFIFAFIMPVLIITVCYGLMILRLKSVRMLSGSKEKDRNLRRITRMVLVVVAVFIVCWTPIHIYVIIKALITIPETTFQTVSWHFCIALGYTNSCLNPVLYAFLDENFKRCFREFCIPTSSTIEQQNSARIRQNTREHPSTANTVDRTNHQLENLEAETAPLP
T1 sequence (P35372 whole entry, looked up): as the sequence (P35372 whole entry) above
T1 sequence (P41143 whole entry, looked up): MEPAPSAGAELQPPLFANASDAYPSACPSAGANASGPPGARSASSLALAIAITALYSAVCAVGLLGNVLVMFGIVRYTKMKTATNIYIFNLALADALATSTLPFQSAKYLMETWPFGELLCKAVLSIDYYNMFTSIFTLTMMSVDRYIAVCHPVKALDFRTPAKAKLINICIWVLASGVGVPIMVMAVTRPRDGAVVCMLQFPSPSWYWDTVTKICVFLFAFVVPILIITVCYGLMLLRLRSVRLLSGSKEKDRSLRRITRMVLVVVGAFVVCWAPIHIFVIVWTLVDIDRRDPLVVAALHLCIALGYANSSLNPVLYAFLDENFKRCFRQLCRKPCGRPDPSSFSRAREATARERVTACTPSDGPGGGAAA
T1 sequence (P41145 whole entry, looked up): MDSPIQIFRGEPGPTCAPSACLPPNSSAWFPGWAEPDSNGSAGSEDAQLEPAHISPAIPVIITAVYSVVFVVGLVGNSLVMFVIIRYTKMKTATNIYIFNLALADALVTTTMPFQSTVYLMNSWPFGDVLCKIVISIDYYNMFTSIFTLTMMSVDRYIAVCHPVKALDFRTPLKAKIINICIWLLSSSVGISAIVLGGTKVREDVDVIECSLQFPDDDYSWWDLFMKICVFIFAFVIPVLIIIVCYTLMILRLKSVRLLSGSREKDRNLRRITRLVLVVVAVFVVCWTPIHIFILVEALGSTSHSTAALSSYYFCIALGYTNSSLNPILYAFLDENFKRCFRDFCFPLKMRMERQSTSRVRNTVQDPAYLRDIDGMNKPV
Chain of Mu-type opioid receptor (Mus musculus) (P42866 whole entry): as the sequence (P42866 whole entry, looked up) above

One may read the pIC50 as −log10 of the IC50, conventionally taken in molar units. What is called inhibition is the share of the control response that was lost under treatment. A higher inhibition goes with a strong effect. Regarding `CC(C)C[C@H](NC(=O)[C@H](Cc1ccccc1)NC(=O)C(C)(C)NC(=O)C(C)(C)NC(=O)[C@H](Cc1ccc(O)cc1)N(Cc1ccccc1)Cc1ccccc1)C(=O)O` ({Tyr(Nα,Nα-Bn2)}-[Aib][Aib]FL-OH), the IC50 ratio in assay [1] was determined as 1; in assay [2], 0.7; in the assay filed under Cavia porcellus [3], 1.3; in [6], 5.6; in assay [8] it was 1. In addition, in the assay listed under Cavia porcellus [4], the negative logarithm of the IC50 (pIC50) was 6.52. The inhibition at 1 µM worked out at 68.7% in the assay listed under Cavia porcellus [5] and 25.7% in the assay filed under Mus musculus [7].

The term Inhibition denotes the drop in the measured response relative to a control, in per cent. Take `CC(C)C[C@H](NC(=O)[C@H](Cc1ccc(N(CCCl)CCCl)cc1)NC(=O)C(C)(C)NC(=O)C(C)(C)NC(=O)[C@H](Cc1ccc(O)cc1)N(Cc1ccccc1)Cc1ccccc1)C(=O)O` ({Tyr(Nα,Nα-Bn2)}-[Aib][Aib][Phe(4-N(CH2CH2Cl)2)]L-OH): the IC50 ratio in assay [9] was 0.2 and 0.3; in [10], 0.4 and 1; in [6], 1.2; in assay [8], 1. Besides, the Inhibition in the assay listed under Cavia porcellus [5] is listed as 12.5%. Moreover, the inhibition at 1 µM in the assay listed under Cavia porcellus [5] (Cavia porcellus, Ileum) was determined as 9.4%; in the assay filed under Mus musculus [7], 22.5%.

Consider `C=CCN(CC=C)[C@@H](Cc1ccc(O)cc1)C(=O)NC(C)(C)C(=O)NC(C)(C)C(=O)N[C@@H](Cc1ccccc1)C(=O)N[C@@H](CC(C)C)C(=O)O` ({Tyr(Nα,Nα-allyl2)}-[Aib][Aib]FL-OH), for which the IC50 ratio in the assay listed under Mus musculus [11] is 5.5; in the assay listed under Mus musculus [12], 0.8; in [13] it was 0.7 and 0.9; in assay [16] it was 15.6; in [17] it was 147; in assay [18] it was 0.5 and 0.6. In assay [19], the IC50 ratio worked out at 0.8. The inhibition in assay [14] came out at 16.2%; in assay [15] it was 15.8%; in assay [20], 8.4%; in assay [21], 37.8%.

`C=CCN(CC=C)[C@@H](Cc1ccc(O)cc1)C(=O)NCC(=O)NCC(=O)N[C@@H](Cc1ccc(N(CCCl)CCCl)cc1)C(=O)N[C@@H](CC(C)C)C(=O)O` ({Tyr(Nα,Nα-allyl2)}-GG[Phe(4-N(CH2CH2Cl)2)]L-OH): the IC50 ratio in assay [2] is 1.1 and 1; in assay [6] it was 1.2; in assay [8] it was 1.1; in assay [24], 0.6. In addition, the inhibition at 1 µM in the assay listed under Cavia porcellus [22] came to 23%; in the assay listed under Cavia porcellus [23], 10%; in the assay listed under Mus musculus [7], 4.2%.

For the origin of these results see ChEMBL document CHEMBL1123840, “Synthesis and evaluation of melphalan-containing N,N-dialkylenkephalin analogues as irreversible antagonists of the delta opioid receptor” (J Med Chem, 1987).
